Values belong to the compound of their own block, whether it stands above or below them.
Experiments:
Mus musculus [1] = assay: Tumor volume in 16 days after tumor implantation at a dose of 3.125 mg/kg/day of compound; format: functional
Method in brief: (§1)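 10⁶ M5076 reticulum cell sarcoma cells were injected im into the left leg of female BDF₁ mice, five per group, on day 0. Compound in 10–20% DMSO/arachis oil was dosed ip daily on days 1–17. Tumor volumes (mm³) were recorded on days 12, 16, 20 and 24 after implantation, with NM marking a tumor that could not be measured.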

Mus musculus [2] = assay: Ratio of tumor volume of test(T) animals compared to control(C) animals x 100 T/C(%)] at a dose of 25 mg/kg/day; format: functional
Method in brief: (§2)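 M5076 reticulum cell sarcoma: 10⁶ cells implanted im into the left leg of female BDF₁ mice (groups of five) on day 0. Treatment was ip, daily on days 1–17, in 10–20% DMSO in arachis oil. T/C% is treated tumor volume over control tumor volume × 100.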

Mus musculus [3] = assay: Tumor volume in 16 days after tumor implantation at a dose of 6.25 mg/kg/day of compound; format: functional; method in brief: as §1
Mus musculus [4] = assay: Tumor volume in 20 days after tumor implantation at a dose of 6.25 mg/kg/day of compound; format: functional; method in brief: as §1
Mus musculus [5] = assay: Mean of weight gain from day 0 to day 24 at a dose of 6.25 mg/kg/day; format: functional; design: unit not given here
Method in brief: (§3)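 M5076 reticulum cell sarcoma: 10⁶ cells implanted im into the left leg of female BDF₁ mice (groups of five) on day 0. Drug in 10–20% DMSO in arachis oil was given ip daily on days 1–17. Weight change is the mean weight gain from day 0 to day 24.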

Mus musculus [6] = assay: Ratio of tumor volume of test(T) animals compared to control(C) animals x 100 T/C(%)] at a dose of 3.125 mg/kg/day; format: functional; method in brief: as §2
Mus musculus [7] = assay: Mean of weight gain from day 0 to day 24 at a dose of 25 mg/kg/day of compound; format: functional; design: unit not given here; method in brief: as §3
Mus musculus [8] = assay: Tumor volume in 16 days after tumor implantation at a dose of 12.5 mg/kg/day of compound; format: functional; method in brief: as §1
Mus musculus [9] = assay: Tumor volume in 24 days after tumor implantation at a dose of 6.25 mg/kg/day; format: functional; method in brief: as §1
Mus musculus [10] = assay: (§4) Mean of weight gain from day 0 to day 24 at a dose of 3.125 mg/kg/day of compound; format: functional; design: unit not given here; method in brief: as §3
Mus musculus [11] = assay: Tumor volume in 24 days after tumor implantation at a dose of 50 mg/kg/day of compound; format: functional; method in brief: as §1
Mus musculus [12] = assay: Tumor volume in 24 days after tumor implantation at a dose of 3.125 mg/kg/day; format: functional; method in brief: as §1
Mus musculus [13] = assay: Ratio of tumor volume of test(T) animals compared to control(C) animals x 100 T/C(%)] at a dose of 6.25 mg/kg/day; format: functional; method in brief: as §2
Mus musculus [14] = assay: Tumor volume in 20 days after tumor implantation at a dose of 12.5 mg/kg/day of compound; format: functional; method in brief: as §1
Mus musculus [15] = assay: Ratio of tumor volume of test (T) animals compared to control (C) animals x 100 T/C(%)] at a dose of 50 mg/kg/day of compound; format: functional; method in brief: as §2
Mus musculus [16] = assay: Mean of weight gain from day 0 to day 24 in the mice at a dose of 50 mg/kg/day of compound; format: functional; method in brief: as §3
Mus musculus [17] = assay: Tumor volume in 20 days after tumor implantation at a dose of 3.125 mg/kg/day; format: functional; method in brief: as §1
Mus musculus [18] = assay: Tumor volume in 12 days after tumor implantation at a dose of 6.25 mg/kg/day of compound; format: functional; method in brief: as §1
Mus musculus [19] = assay: Ratio of tumor volume of test(T) animals compared to control(C) animals x 100 T/C(%)] at a dose of 12.50 mg/kg/day; format: functional; method in brief: as §2
Mus musculus [20] = assay: Tumor volume in 24 days after tumor implantation at a dose of 12.5 mg/kg/day; format: functional; method in brief: as §1
Mus musculus [21] = assay: Mean of weight gain from day 0 to day 24 at a dose of 12.5 mg/kg/day of compound; format: functional; design: unit not given here; method in brief: as §3
Mus musculus [22] = assay: Tumor volume in 24 days after tumor implantation at a dose of 25 mg/kg/day of compound; format: functional; method in brief: as §1
Mus musculus [23] = assay: Tumor volume in 12 days after tumor implantation at a dose of 3.125 mg/kg/day of compound; format: functional; method in brief: as §1
Mus musculus [24] = assay: Tumor volume in 12 days after tumor implantation at a dose of 12.5 mg/kg/day of compound; format: functional; method in brief: as §1
Mus musculus [25] = assay: Tumor volume in 20 days after tumor implantation at a dose of 25 mg/kg/day of compound; format: functional; method in brief: as §1
Mus musculus [26] = assay: Tumor volume in 16 days after tumor implantation at a dose of 25 mg/kg/day of compound; format: functional; method in brief: as §1
Mus musculus [27] = assay: Tumor volume in 20 days after tumor implantation at a dose of 3.125 mg/kg/day of compound; format: functional; method in brief: as §1
Mus musculus [28] = assay: Tumor volume in 24 days after tumor implantation at a dose of 3.125 mg/kg/day of compound; format: functional; method in brief: as §1
Mus musculus [29] = assay: Ratio of tumor volume of test(T) animals compared to control(C) animals x 100T/C(%)] at a dose of 3.125 mg/kg/day of compound; format: organism-based; settings: in vivo; method in brief: as §2
Mus musculus [30] = assay: as §4; format: functional; method in brief: as §3
Mus musculus [31] = assay: Mean of weight gain from day 0 to day 24 at a dose of 50 mg/kg/day of compound; format: functional; method in brief: as §3

SMILES: CCCCNc1ccc(-c2c(N)nc(N)nc2CC)cc1[N+](=O)[O-]
Tumor volume (Mus musculus [1]): 622 mm**3
Antitumor activity (Mus musculus [2]): 22%
Tumor volume (Mus musculus [3]): 438 mm**3
Tumor volume (Mus musculus [4]): 913 mm**3
Weight change (Mus musculus [5]): 5.4
Antitumor activity (Mus musculus [6]): 78%
Weight change (Mus musculus [7]): 3.7
Tumor volume (Mus musculus [8]): 283 mm**3
Tumor volume (Mus musculus [9]): 1920 mm**3
Weight change (Mus musculus [10]): 8.2
Tumor volume (Mus musculus [11]): 368 mm**3
Tumor volume (Mus musculus [12]): 2143 mm**3
Antitumor activity (Mus musculus [13]): 70%
Tumor volume (Mus musculus [14]): 496 mm**3
Antitumor activity (Mus musculus [15]): 15%
Weight change (Mus musculus [16]): 2.7
Tumor volume (Mus musculus [17]): 1176 mm**3
Tumor volume (Mus musculus [18]): 212 mm**3
Antitumor activity (Mus musculus [19]): 41%
Tumor volume (Mus musculus [20]): 1061 mm**3
Weight change (Mus musculus [21]): 3.6
Tumor volume (Mus musculus [22]): 638 mm**3
Tumor volume (Mus musculus [23]): 271 mm**3
Tumor volume (Mus musculus [24]): 180 mm**3

SMILES: CCc1nc(N)nc(N)c1-c1ccc(NCc2ccc(C)cc2)c([N+](=O)[O-])c1
Tumor volume (Mus musculus [1]): 596 mm**3
Antitumor activity (Mus musculus [2]): 20%
Tumor volume (Mus musculus [3]): 270 mm**3
Tumor volume (Mus musculus [4]): 704 mm**3
Weight change (Mus musculus [5]): 2.1
Tumor volume (Mus musculus [25]): 426 mm**3
Antitumor activity (Mus musculus [6]): 76%
Weight change (Mus musculus [7]): 2.4
Tumor volume (Mus musculus [8]): 198 mm**3
Tumor volume (Mus musculus [9]): 1099 mm**3
Weight change (Mus musculus [10]): 3
Tumor volume (Mus musculus [12]): 1881 mm**3
Antitumor activity (Mus musculus [13]): 44%
Tumor volume (Mus musculus [14]): 385 mm**3
Tumor volume (Mus musculus [17]): 1581 mm**3
Tumor volume (Mus musculus [26]): 180 mm**3
Antitumor activity (Mus musculus [19]): 24%
Tumor volume (Mus musculus [20]): 641 mm**3
Weight change (Mus musculus [21]): 2.4
Tumor volume (Mus musculus [22]): 514 mm**3

T/C (Mus musculus [29]): 92%
SMILES: CN(Cc1cnc2nc(N)nc(N)c2n1)c1ccc(C(=O)N[C@@H](CCC(=O)O)C(=O)O)cc1 [METHOTREXATE]
Tumor volume (Mus musculus [1]): 987 mm**3
Tumor volume (Mus musculus [3]): 389 mm**3
Tumor volume (Mus musculus [27]): 1914 mm**3
Tumor volume (Mus musculus [28]): 2270 mm**3
Tumor volume (Mus musculus [18]): 347 mm**3
Weight change (Mus musculus [30]): 3.9
Tumor volume (Mus musculus [23]): 411 mm**3

SMILES: CCc1nc(N)nc(N)c1-c1ccc(NCc2ccc(Cl)c(Cl)c2)c([N+](=O)[O-])c1
Tumor volume (Mus musculus [1]): 498 mm**3
Antitumor activity (Mus musculus [2]): <8%
Tumor volume (Mus musculus [3]): 256 mm**3
Tumor volume (Mus musculus [4]): 385 mm**3
Weight change (Mus musculus [5]): 3.5
Antitumor activity (Mus musculus [6]): 48%
Weight change (Mus musculus [7]): 2.7
Tumor volume (Mus musculus [9]): 851 mm**3
Weight change (Mus musculus [10]): 3.6
Tumor volume (Mus musculus [12]): 1173 mm**3
Weight change (Mus musculus [31]): 2.9
Antitumor activity (Mus musculus [13]): 36%
Tumor volume (Mus musculus [14]): 216 mm**3
Antitumor activity (Mus musculus [15]): <8%
Tumor volume (Mus musculus [17]): 858 mm**3
Antitumor activity (Mus musculus [19]): 16%
Tumor volume (Mus musculus [20]): 395 mm**3
Weight change (Mus musculus [21]): 3
Tumor volume (Mus musculus [23]): 216 mm**3
